Experimental data as given in ChEMBL document CHEMBL1130118, “A novel radioiodination reagent for protein radiopharmaceuticals with L-lysine as a plasma-stable metabolizable linkage to liberate m-iodohippuric acid after lysosomal proteolysis” (J Med Chem, 1997).

How the values were obtained:
Format in all cases: ADME, organism-based
Mus musculus [1] = assay: The biodistribution time for compound radioactivity after concomitant administration of [[131 I ]L-HML-NGA and compound in mice. It is expressed as percent injected dose per kidney after 5 minutes; conditions: in vivo
Procedure, shortened: (§1)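 Six-week-old male ddY mice received an intravenous injection of a 1:1 mix of the 131I- and 125I-labelled galactosyl-neoglycoalbumin conjugates, each diluted to 90 µg/mL protein in 0.1 M PBS pH 6.0, at 9 µg radioiodinated NGA per mouse. Groups of five were killed at 5, 15 and 30 min, 1 and 3 h. Organs were excised, weighed and well-counted, giving %ID/organ (blood %ID/g) as mean (SD).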

Mus musculus [2] = assay: The biodistribution time for compound radioactivity after concomitant administration of [[131 I ]L-HML-NGA and compound in mice. It is expressed as percent injected dose per kidney after 3 hours; conditions: in vivo; procedure, shortened: as §1
Mus musculus [3] = assay: The biodistribution time for compound radioactivity after concomitant administration of [131 I ]L-HML-NGA and compound in mice. It is expressed as percent injected dose per intestine after 30 minutes; conditions: in vivo, 0.5 h; procedure, shortened: as §1
Mus musculus [4] = assay: The biodistribution time for compound radioactivity after concomitant administration of [131 I ]L-HML-NGA and compound in mice. It is expressed as percent injected dose per gram of blood tissue after 1 hour; conditions: in vivo; procedure, shortened: as §1
Mus musculus [5] = assay: The biodistribution time for compound radioactivity after concomitant administration of [131 I ]L-HML-NGA and compound in mice. It is expressed as percent injected dose per neck after 30 minutes; conditions: in vivo, 0.5 h; procedure, shortened: as §1
[6] = Cumulative radioactivity exerted by compound in the urine at 24 hour postinjection of [131 I ]L-HML-NGA and compound; conditions: in vivo
Procedure, shortened: (§2)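 Mice received one i.v. co-injection of the dual-isotope NGA mixture, 9 µg of each radioiodinated protein, and were housed in metabolic cages for 24 h. Cumulative urine and feces were collected and counted. Values are % injected dose, mean (SD) of five animals, with a Student's paired t-test between the two co-administered conjugates.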

Homo sapiens [7] = species: Homo sapiens; assay: The percent protein-bound radioactivity in NGAfractions following incubation of radioiodinated compound in human serum after 6 hours; conditions: in vitro
Procedure, shortened: (§3)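 Conjugates were diluted to 0.5 mg/mL in 0.1 M PBS pH 6.0, and 20 µL was added to 230 µL of freshly prepared human serum. Samples were incubated at 37 °C and taken at 1, 3, 6 or 24 h. Protein-bound fraction (Rf 0) was separated from small metabolites (Rf 0.6-0.9) by paper chromatography in methanol-water 4:1. Protein-bound radioactivity was divided by the initial radiochemical purity. Values are mean (SD).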

Homo sapiens [8] = species: Homo sapiens; assay: The percent protein-bound radioactivity in NGAfractions following incubation of radioiodinated compound in human serum after 24 hours; procedure, shortened: as §3
Mus musculus [9] = assay: The biodistribution time for compound radioactivity after concomitant administration of [131 I ]L-HML-NGA and compound in mice. It is expressed as percent injected dose per liver after 3 hours; conditions: in vivo; procedure, shortened: as §1
Mus musculus [10] = assay: The biodistribution time for compound radioactivity after concomitant administration of [[131 I ]L-HML-NGA and compound in mice. It is expressed as percent injected dose per kidney after 30 minutes; conditions: in vivo, 0.5 h; procedure, shortened: as §1
Mus musculus [11] = assay: The biodistribution time for compound radioactivity after concomitant administration of [131 I ]L-HML-NGA and compound in mice. It is expressed as percent injected dose per gram of blood tissue after 30 minutes; conditions: in vivo, 0.5 h; procedure, shortened: as §1
Mus musculus [12] = assay: The biodistribution time for compound radioactivity after concomitant administration of [131 I ]L-HML-NGA and compound in mice. It is expressed as percent injected dose per intestine after 3 hours; conditions: in vivo; procedure, shortened: as §1
Homo sapiens [13] = species: Homo sapiens; assay: The percent protein-bound radioactivity in NGAfractions following incubation of radioiodinated compound in human serum after 1 hour; procedure, shortened: as §3
Mus musculus [14] = assay: The biodistribution time for compound radioactivity after concomitant administration of [[131 I ]L-HML-NGA and compound in mice. It is expressed as percent injected dose per kidney after 15 minutes; conditions: in vivo, 0.25 h; procedure, shortened: as §1
Mus musculus [15] = assay: The biodistribution time for compound radioactivity after concomitant administration of [131 I ]L-HML-NGA and compound in mice. It is expressed as percent injected dose per stomach after 3 hours; conditions: in vivo; procedure, shortened: as §1
Mus musculus [16] = assay: The biodistribution time for compound radioactivity after concomitant administration of [131 I ]L-HML-NGA and compound in mice. It is expressed as percent injected dose per gram of blood tissue after 15 minutes; conditions: in vivo, 0.25 h; procedure, shortened: as §1
Mus musculus [17] = assay: The biodistribution time for compound radioactivity after concomitant administration of [131 I ]L-HML-NGA and compound in mice. It is expressed as percent injected dose per liver after 5 minutes; conditions: in vivo; procedure, shortened: as §1
Mus musculus [18] = assay: The biodistribution time for compound radioactivity after concomitant administration of [131 I ]L-HML-NGA and compound in mice. It is expressed as percent injected dose per stomach after 15 minutes; conditions: in vivo, 0.25 h; procedure, shortened: as §1
Mus musculus [19] = assay: The biodistribution time for compound radioactivity after concomitant administration of [131 I ]L-HML-NGA and compound in mice. It is expressed as percent injected dose per neck after 15 minutes; conditions: in vivo, 0.25 h; procedure, shortened: as §1
Mus musculus [20] = assay: The biodistribution time for compound radioactivity after concomitant administration of [131 I ]L-HML-NGA and compound in mice. It is expressed as percent injected dose per liver after 30 minutes; conditions: in vivo, 0.5 h; procedure, shortened: as §1
Mus musculus [21] = assay: The biodistribution time for compound radioactivity after concomitant administration of [131 I ]L-HML-NGA and [compound in mice. It is expressed as percent injected dose per stomach after 1 hour; conditions: in vivo; procedure, shortened: as §1
Mus musculus [22] = assay: The biodistribution time for compound radioactivity after concomitant administration of [131 I ]L-HML-NGA and compound in mice. It is expressed as percent injected dose per liver after 15 minutes; conditions: in vivo, 0.25 h; procedure, shortened: as §1
Mus musculus [23] = assay: The biodistribution time for compound radioactivity after concomitant administration of [131 I ]L-HML-NGA and compound in mice. It is expressed as percent injected dose per intestine after 1 hour; conditions: in vivo; procedure, shortened: as §1
Mus musculus [24] = assay: The biodistribution time for compound radioactivity after concomitant administration of [131 I ]L-HML-NGA and compound in mice. It is expressed as percent injected dose per liver after 1 hour; conditions: in vivo; procedure, shortened: as §1
Homo sapiens [25] = species: Homo sapiens; assay: The percent protein-bound radioactivity in NGAfractions following incubation of radioiodinated compound in human serum after 3 hours; procedure, shortened: as §3
Mus musculus [26] = assay: The biodistribution time for compound radioactivity after concomitant administration of [131 I ]L-HML-NGA and compound in mice. It is expressed as percent injected dose per neck after 5 minutes; conditions: in vivo; procedure, shortened: as §1
Mus musculus [27] = assay: The biodistribution time for compound radioactivity after concomitant administration of [131 I ]L-HML-NGA and compound in mice. It is expressed as percent injected dose per gram of blood tissue after 5 minutes; conditions: in vivo; procedure, shortened: as §1
[28] = Cumulative radioactivity exerted by compound in the feces at 24 hour postinjection of [131 I ]L-HML-NGA and compound.; conditions: in vivo; procedure, shortened: as §2
Mus musculus [29] = assay: The biodistribution time for compound radioactivity after concomitant administration of [[131 I ]L-HML-NGA and compound in mice. It is expressed as percent injected dose per kidney after 1 hour; conditions: in vivo; procedure, shortened: as §1
Mus musculus [30] = assay: The biodistribution time for compound radioactivity after concomitant administration of [131 I ]L-HML-NGA and compound in mice. It is expressed as percent injected dose per intestine after 15 minutes; conditions: in vivo, 0.25 h; procedure, shortened: as §1
Mus musculus [31] = assay: The biodistribution time for compound radioactivity after concomitant administration of [131 I ]L-HML-NGA and compound in mice. It is expressed as percent injected dose per intestine after 5 minutes; conditions: in vivo; procedure, shortened: as §1
Mus musculus [32] = assay: The biodistribution time for compound radioactivity after concomitant administration of [131 I ]L-HML-NGA and compound in mice. It is expressed as percent injected dose per stomach after 30 minutes; conditions: in vivo, 0.5 h; procedure, shortened: as §1
Mus musculus [33] = assay: The biodistribution time for compound radioactivity after concomitant administration of [131 I ]L-HML-NGA and compound in mice. It is expressed as percent injected dose per neck after 1 hour; conditions: in vivo; procedure, shortened: as §1
Mus musculus [34] = assay: The biodistribution time for compound radioactivity after concomitant administration of [131 I ]L-HML-NGA and compound in mice. It is expressed as percent injected dose per stomach after 5 minutes; conditions: in vivo; procedure, shortened: as §1
Mus musculus [35] = assay: The biodistribution time for compound radioactivity after concomitant administration of [131 I ]L-HML-NGA and compound in mice. It is expressed as percent injected dose per gram of blood tissue after 3 hours; conditions: in vivo; procedure, shortened: as §1
Mus musculus [36] = assay: The biodistribution time for compound radioactivity after concomitant administration of [131 I ]L-HML-NGA and compound in mice. It is expressed as percent injected dose per neck after 3 hours; conditions: in vivo; procedure, shortened: as §1

Radioactivity (Mus musculus [1]): 0.8% | Radioactivity (Mus musculus [2]): 0.38% | Radioactivity (Mus musculus [3]): 33.84% | Radioactivity (Mus musculus [4]): 0.32% | Radioactivity (Mus musculus [5]): 0.07% | Radioactivity [6]: 25.5% | Radioactivity (Homo sapiens [7]): 98.56% | Radioactivity (Homo sapiens [8]): 97.26% | Radioactivity (Mus musculus [9]): 5.72% | Radioactivity (Mus musculus [10]): 1.72% | Radioactivity (Mus musculus [11]): 0.64% | Radioactivity (Mus musculus [12]): 59.36% | Radioactivity (Homo sapiens [13]): 100.07% | Radioactivity (Mus musculus [14]): 1.62% | Radioactivity (Mus musculus [15]): 1.48% | Radioactivity (Mus musculus [16]): 0.68% | Radioactivity (Mus musculus [17]): 93.75% | Radioactivity (Mus musculus [18]): 0.46% | Radioactivity (Mus musculus [19]): 0.06% | Radioactivity (Mus musculus [20]): 34.19% | Radioactivity (Mus musculus [21]): 0.61% | Radioactivity (Mus musculus [22]): 77.12% | Radioactivity (Mus musculus [23]): 55.62% | Radioactivity (Mus musculus [24]): 10.12% | Radioactivity (Homo sapiens [25]): 99.12% | Radioactivity (Mus musculus [26]): 0.06% | Radioactivity (Mus musculus [27]): 0.76% | Radioactivity [28]: 58.83% | Radioactivity (Mus musculus [29]): 0.77% | Radioactivity (Mus musculus [30]): 7.17% | Radioactivity (Mus musculus [31]): 0.71% | Radioactivity (Mus musculus [32]): 0.54% | Radioactivity (Mus musculus [33]): 0.04% | Radioactivity (Mus musculus [34]): 0.24% | Radioactivity (Mus musculus [35]): 0.23% | Radioactivity (Mus musculus [36]): 0.04%
Compound: N[C@@H](CS)C(=O)SC1CC(=O)N(CCCCCNC(=O)CNC(=O)c2cccc([125I])c2)C1=O (stereo partly specified)
